Data published in ChEMBL document CHEMBL4308845, “Allosteric Activation of Striatal-Enriched Protein Tyrosine Phosphatase (STEP, PTPN5) by a Fragment-like Molecule” (J Med Chem, 2019).
Calls of active or inactive are those of the source. The rule behind the calls is not given here.

Legend:
[1] = molecular target: T1, Tyrosine-protein phosphatase non-receptor type 1 (Homo sapiens) (UniProt P18031); test: Activation of human PTP1B (1 to 405 residues) at 500 uM preincubated for 10 mins followed by EDT-pY-Y-RKG-amide substrate addition and measured after 1.5 hrs by AlphaLISA assay
T1 sequence (whole entry): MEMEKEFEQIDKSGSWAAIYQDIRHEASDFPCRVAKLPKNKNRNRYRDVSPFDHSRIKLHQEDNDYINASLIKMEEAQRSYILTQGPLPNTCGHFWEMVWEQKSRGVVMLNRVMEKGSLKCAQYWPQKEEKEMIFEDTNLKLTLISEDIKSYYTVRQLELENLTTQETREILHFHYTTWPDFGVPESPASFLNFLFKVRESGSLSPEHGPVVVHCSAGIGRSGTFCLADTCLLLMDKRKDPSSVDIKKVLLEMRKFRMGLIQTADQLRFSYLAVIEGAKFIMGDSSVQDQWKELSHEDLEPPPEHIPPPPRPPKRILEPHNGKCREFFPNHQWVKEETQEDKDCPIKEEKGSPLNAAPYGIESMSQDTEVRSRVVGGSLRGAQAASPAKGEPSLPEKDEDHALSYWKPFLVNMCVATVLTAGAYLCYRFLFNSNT
Outline: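 In-house PTP1B (1−405) at 500 pM final, preincubated 10 min at 24 °C with compound (up to 500 μM), then EDT-pY-Y-RKG-amide (1.4 μM final) or pFYN (20 μM final) added; 1.5 h at 24 °C, humidified. Stopped with 200 μM orthovanadate. Competition AlphaScreen using biotin-Ahx-EDT-pY-Y-RKG-amide (2.5 nM), anti-pTyr antibody 4G10 (500 pM), beads (5 μg/mL each), 2 h at 24 °C. Read against on-plate substrate standard curve.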

Homo sapiens [2] = species: Homo sapiens; test: Activation of human STEP46 (197 to 565 residues) expressed in Escherichia coli BL21(DE3) at 100 uM using biotin-pFyn peptide substrate after 60 mins by AlphaLISA assay relative to control
Outline: (§1)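 STEP46 (50 nM final) with biotinylated pFyn peptide (20 nM final) and compound in 1% DMSO, 60 min at room temperature in the dark. Detection by anti non-phospho Src/Tyr416 antibody in stop buffer containing 10 μM orthovanadate, plus protein A acceptor and streptavidin donor beads, 15 min each. % CTL computed against enzyme (100%) and no-enzyme (0%) controls.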

[3] = molecular target: T2, Tyrosine-protein phosphatase non-receptor type 5 (Homo sapiens) (UniProt P54829); test: Binding affinity to human 15N-labeled STEP PTP domain (281 to 563 residues) expressed in Escherichia coli OD2 assessed as induction of chemical perturbation at 500 uM by 1H,15N TROSY NMR spectral analysis
T2 sequence (whole entry): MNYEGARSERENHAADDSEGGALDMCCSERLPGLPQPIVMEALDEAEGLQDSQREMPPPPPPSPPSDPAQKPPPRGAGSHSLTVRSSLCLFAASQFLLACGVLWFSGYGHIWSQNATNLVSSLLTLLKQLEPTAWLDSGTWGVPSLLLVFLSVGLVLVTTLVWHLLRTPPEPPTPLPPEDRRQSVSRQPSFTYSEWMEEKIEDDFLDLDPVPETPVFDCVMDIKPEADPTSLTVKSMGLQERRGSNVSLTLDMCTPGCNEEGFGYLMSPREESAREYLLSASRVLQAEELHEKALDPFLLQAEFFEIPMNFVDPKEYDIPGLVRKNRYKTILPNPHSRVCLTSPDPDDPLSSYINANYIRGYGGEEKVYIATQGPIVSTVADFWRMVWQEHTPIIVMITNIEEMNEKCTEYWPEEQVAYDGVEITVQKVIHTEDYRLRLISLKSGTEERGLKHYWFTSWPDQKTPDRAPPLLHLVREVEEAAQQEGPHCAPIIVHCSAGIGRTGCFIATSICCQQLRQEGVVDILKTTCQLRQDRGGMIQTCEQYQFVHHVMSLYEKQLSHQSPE
Outline: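 40 μM 15N-labelled STEP PTP domain in 20 mM Tris-d11, 100 mM NaCl, 1 mM TCEP, pH 7.4, 8% D2O, 1% DMSO-d6, 298 K. TROSY spectra used 192 transients and 64 indirect points. Binders were called by manual comparison with the protein-only reference spectrum.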

Homo sapiens [4] = species: Homo sapiens; test: Activation of human STEP46 (197 to 565 residues) expressed in Escherichia coli BL21(DE3) at 300 uM preincubated for 10 mins followed by DiFMUP substrate addition and measured at 1 min time interval for 30 mins by fluorescence assay relative to control
Outline: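 STEP46 preincubated 10 min at room temperature with compound; reaction started with DiFMUP. Final: 100 nM STEP46, 1 μM DiFMUP, 50 mM HEPES, 0.02% Brij 35, 1 mM DTT, 5% DMSO. Fluorescence (ex 340/em 460 nm) every 1 min for 30 min at 37 °C; no-enzyme background subtracted. Linear slope expressed relative to enzyme without compound (100%).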

[5] = molecular target: T2, Tyrosine-protein phosphatase non-receptor type 5 (Homo sapiens); test: Activation of human STEP PTP domain (281 to 563 residues) expressed in Escherichia coli BL21(DE3) assessed as ratio of Kcat to Km at 500 uM using pFyn peptide substrate after 60 mins by RapidFire MS/MS assay (reference value: 400 +/- 20 /M/s)
[6] = molecular target: T2, Tyrosine-protein phosphatase non-receptor type 5 (Homo sapiens); test: Activation of human STEP PTP domain (281 to 563 residues) expressed in Escherichia coli BL21(DE3) at 500 uM using biotin-pFyn peptide substrate after 60 mins by AlphaLISA assay relative to control
Outline: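 AlphaLISA on the human STEP PTP domain (E. coli BL21(DE3)), 20 nM enzyme with 3 nM biotin-pFyn peptide, otherwise as for STEP46: 60 min at room temperature, anti non-phospho Src/Tyr416 antibody with orthovanadate stop, donor and acceptor beads, % of enzyme and no-enzyme controls.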

Homo sapiens [7] = species: Homo sapiens; test: Activation of human STEP46 (197 to 565 residues) expressed in Escherichia coli BL21(DE3) using biotin-pFyn peptide substrate after 60 mins by AlphaLISA assay; outline: as §1
[8] = molecular target: T3, Tyrosine-protein phosphatase non-receptor type 5 (Homo sapiens, UniProt P54829); test: Binding affinity to human 15N-labeled STEP PTP domain (281 to 563 residues) expressed in Escherichia coli OD2 by 1H,15N TROSY NMR spectral analysis
T3 sequence (P54829 whole entry): T2 sequence (whole entry)
Outline: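 40 μM ¹⁵N-labeled STEP PTP domain (expressed in ¹⁵N OD2 medium) in 20 mM Tris-d11, 100 mM NaCl, 1 mM TCEP, pH 7.4, 8% D₂O, with 500 μM ligand and 1% DMSO-d₆ at 298 K. 2D spectra of 192 transients were compared by hand with the protein reference spectrum.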

Activity [1]: inactive
Activity (Homo sapiens [2]): 33%
Activity [3]: Active
Activity (Homo sapiens [4]): 27%
Ratio [5]: 650 M⁻¹ s⁻¹
Activity [6]: 61%
Activity (Homo sapiens [7]): Dose-dependent effect
Kd [8]: 38 µM
SMILES: N=C(N)Nc1cc(C2CCNCC2)cc(C(F)(F)F)c1
